Measurements: ChEMBL document CHEMBL2385013, “7-Phenyl-imidazoquinolin-4(5H)-one derivatives as selective and orally available mPGES-1 inhibitors” (Bioorg Med Chem, 2013)
Converted amounts (≈) assume the structure as drawn.

Tests used:
[1] = Solubility of the compound in FaSSIF; assay type: physicochemical
[2] = Permeability of the compound at pH 7.4 by PAMPA; assay type: ADME; details: read-out: permeability
In short: (§1)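 Compound was incubated for 4 h between a donor compartment (System Solution, pH 5.0 or 7.4) and an acceptor sink buffer. The distribution was read by UV absorption, and effective permeability coefficients were calculated by a published method.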

[3] = Permeability of the compound at pH 5 by PAMPA; assay type: ADME; details: read-out: permeability; in short: as §1
[4] = AUC in rat at 1 mg/kg, iv; assay type: ADME, organism-based; design: dose 1 mg/kg, route intravenous; details: plasma
In short: (§2)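 Fasted male rats (n = 3) were given 1 mg/kg iv in 5% glucose/0.1 M HCl = 9/1, or 10 mg/kg po as a suspension in 0.5% methyl cellulose. Jugular vein blood was drawn into heparinized syringes at iv pre-dose, 5, 15, 30 min, 1, 2, 4, 6 and 24 h, or at po 15 and 30 min, 1, 2, 4, 6 and 24 h. Plasma was analysed for parent compound. BA = (AUCpo/Dpo)/(AUCiv/Div) × 100.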

[5] = Volume of distribution at steady state in rat at 1 mg/kg, iv; assay type: ADME, organism-based; design: dose 1 mg/kg, route intravenous; details: in vivo, read-out: Vdss; in short: as §2
[6] = Cmax in rat at 10 mg/kg, po; assay type: ADME, organism-based; design: dose 10 mg/kg, route oral; details: in vivo; in short: as §2
[7] = AUC in rat at 10 mg/kg, po; assay type: ADME, organism-based; design: dose 10 mg/kg, route oral; details: plasma; in short: as §2
[8] = Oral bioavailability in rat at 10 mg/kg; assay type: ADME, organism-based; details: in vivo; in short: as §2

Row | SMILES | solubility [1] [µg/mL] | Papp [2] [×10⁻⁶ cm/s] | Papp [3] [×10⁻⁶ cm/s] | AUC [4] [ng·h/mL] | Vd [5] [L/kg] | Cmax [6] [ng/mL] | AUC [7] [ng·h/mL] | bioavailability [8] [%]
1 | O=c1[nH]c2cc(Br)ccc2c2[nH]c(-c3ccccc3Cl)nc12 | 0.9 (≈ 2.4 µM) | 26 | > 30 |  |  |  |  | 
2 | O=c1[nH]c2cc(-c3ccccc3)ccc2c2nc(-c3c(F)cccc3Cl)[nH]c12 | 1 (≈ 2.57 µM) | > 30 | 30 | 728 | 1.4 | 472 | 1400 | 19
3 | O=c1[nH]c2cc(-c3cccc(Cl)c3)ccc2c2nc(-c3c(F)cccc3Cl)[nH]c12 | 0.5 (≈ 1.18 µM) | > 30 | 29 |  |  |  |  | 
4 | O=c1[nH]c2cc(-c3ccccc3)ccc2c2nc(-c3ccccc3Cl)[nH]c12 | 1 (≈ 2.69 µM) | > 30 | > 30 |  |  |  |  | 
